Experimental data collected from several papers.
Lines come from different studies, so protocols differ.
Target: Myosin-IIIb (MYO3B, Homo sapiens, UniProt Q8WXR4)
Sequence (Q8WXR4 1-1341, as in one of the studies): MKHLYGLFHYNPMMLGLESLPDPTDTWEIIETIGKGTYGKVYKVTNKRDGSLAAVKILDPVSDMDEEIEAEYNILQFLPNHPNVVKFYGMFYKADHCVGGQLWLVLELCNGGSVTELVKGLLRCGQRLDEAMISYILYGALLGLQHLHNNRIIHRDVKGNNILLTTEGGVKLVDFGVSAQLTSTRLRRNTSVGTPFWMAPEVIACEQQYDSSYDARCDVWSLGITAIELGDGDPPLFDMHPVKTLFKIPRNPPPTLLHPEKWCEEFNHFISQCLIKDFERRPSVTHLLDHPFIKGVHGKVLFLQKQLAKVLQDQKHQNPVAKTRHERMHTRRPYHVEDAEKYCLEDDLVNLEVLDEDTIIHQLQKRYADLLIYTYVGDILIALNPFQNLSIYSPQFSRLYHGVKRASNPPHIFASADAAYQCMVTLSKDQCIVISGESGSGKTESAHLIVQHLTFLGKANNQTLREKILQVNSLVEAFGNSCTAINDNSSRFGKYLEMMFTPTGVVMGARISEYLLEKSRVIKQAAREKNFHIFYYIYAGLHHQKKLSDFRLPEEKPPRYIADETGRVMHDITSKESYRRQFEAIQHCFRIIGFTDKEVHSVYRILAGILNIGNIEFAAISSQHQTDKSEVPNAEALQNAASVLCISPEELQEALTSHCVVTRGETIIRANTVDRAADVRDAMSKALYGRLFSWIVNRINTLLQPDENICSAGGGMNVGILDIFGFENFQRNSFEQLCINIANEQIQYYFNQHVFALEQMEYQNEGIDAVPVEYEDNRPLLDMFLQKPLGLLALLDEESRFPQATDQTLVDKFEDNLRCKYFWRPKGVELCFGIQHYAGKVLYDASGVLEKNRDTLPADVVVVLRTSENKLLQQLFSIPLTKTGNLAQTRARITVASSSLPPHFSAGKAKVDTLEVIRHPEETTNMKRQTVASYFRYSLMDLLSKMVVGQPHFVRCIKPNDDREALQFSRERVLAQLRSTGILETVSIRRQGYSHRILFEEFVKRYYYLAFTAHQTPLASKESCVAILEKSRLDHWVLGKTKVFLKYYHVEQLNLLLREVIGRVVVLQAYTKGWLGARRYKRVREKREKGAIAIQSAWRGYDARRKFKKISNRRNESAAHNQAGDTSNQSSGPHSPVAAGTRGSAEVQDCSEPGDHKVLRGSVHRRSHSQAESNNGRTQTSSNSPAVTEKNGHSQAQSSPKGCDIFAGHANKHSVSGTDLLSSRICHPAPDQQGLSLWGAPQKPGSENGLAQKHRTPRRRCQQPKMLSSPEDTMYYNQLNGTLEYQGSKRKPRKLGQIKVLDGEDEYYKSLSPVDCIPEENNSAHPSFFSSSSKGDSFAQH

| SMILES | assay | conditions | remaining binding [%] |
| --- | --- | --- | --- |
| c1cnn2ncc(-c3ccnc(N4CCC45COC5)n3)c2c1 | binding | 1 µM | 100 |
| O=C(NCCCN1CCOCC1)c1ccc(Nc2nccc(-c3cc4ccccc4s3)n2)cc1 | binding, competition with immobilised ligand | 1 µM | 100 |
| C[C@H]1CCN(c2nccc(-c3cnn4ncccc34)n2)C1 | binding | 1 µM | 100 |
| O=C(c1ccc(Nc2nccc(-c3cc4ccccc4s3)n2)cc1)N1CCC(N2CCCC2)CC1 | binding, competition with immobilised ligand | 1 µM | 100 |
| Cc1nc(N2CC[C@@H](O)C2)ncc1-c1cc(C(F)(F)F)cc2[nH]ncc12 | binding, competition with immobilised ligand | 1 µM | 93 |
| N[C@H]1CCN(c2nccc(-c3cnn4ncccc34)n2)C1 | binding | 1 µM | 100 |
| CNCc1ccccc1-c1csc([C@@H](C)Nc2nc(C)nc3cc(OC)c(OC)cc23)c1 | cell-free assay, competition with immobilised ligand | 1 µM | 47 |
| O=C(c1ccc(Nc2ncc(Cl)c(-c3ccc(Cl)s3)n2)cc1)N1CCC(N2CCCC2)CC1 | binding, competition with immobilised ligand | 1 µM | 100 |
| FC(F)(F)Oc1cccc(-c2cnc3ccc(-c4ccncc4)nn23)c1 | cell-free assay, competition with immobilised ligand | 5 µM | 100 |
| Cc1cnn2ncc(-c3ccnc(N(C)C)n3)c2c1 | binding | 1 µM | 80 |
| CCC(=O)N[C@@H]1CC[C@H](C(=O)N(C)c2ccc(-c3nc4ccccc4o3)cc2)C1 | cell-free assay, competition with immobilised ligand | 1 µM | 100 |
| O=C(NCC1CCOCC1)c1n[nH]cc1NC(=O)c1c(F)cccc1F | binding, competition with immobilised ligand | 1 µM | 100 |
| FC(F)(F)c1ccc2c(c1)nc(-c1cccnc1)n2C1CC1 | cell-free assay, competition with immobilised ligand | 1 µM | 67 |
| CC1CCCN1c1nccc(-c2cnn3ncccc23)n1 (stereo not drawn) | binding | 1 µM | 100 |
| c1cncc(-c2cccc(Nc3nccc(NC4CCCCC4)n3)c2)c1 | binding, competition with immobilised ligand | 10 µM | 100 |
| CNC(=O)[C@@H]1CC[C@@H](n2c(-c3ccc4cnccc4c3)nc3ccc(C(=O)NCc4cccc(C(N)=O)c4)cc32)C1 | binding, competition with immobilised ligand | 1 µM | 98 |
| CCN1CCN(Cc2ccc(C(=O)Nc3ccc(C)c(Oc4ccc5c(c4)CC(=O)N5)c3)cc2C(F)(F)F)CC1 | binding, competition with immobilised ligand | 1 µM | 100 |
| C[C@@H](c1cccc(C#N)c1)n1cc(Cl)cc(C(N)=O)c1=N | binding, competition with immobilised ligand | 1 µM | 100 |
| CN(C)c1nccc(-c2cnc3ncccn23)n1 | binding | 1 µM | 79 |
| C[C@@H]1CN(c2cc(-c3n[nH]c4ccc(OC5(C)CC5)cc34)ncn2)C[C@H](C)O1 | cell-free assay, competition with immobilised ligand | 0.1 µM | 89 |
| Nc1ncc2c(n1)-c1c([nH]c3ccc(C#CC4CC4)cc13)CCCC2 | binding, competition with immobilised ligand | 1 µM | 75 |
